From ChEMBL document CHEMBL1275560, “Serial daptomycin selection generates daptomycin-nonsusceptible Staphylococcus aureus strains with a heterogeneous vancomycin-intermediate phenotype” (2008) come the findings set out here.

≈ marks a conversion by molar mass, not a printed value. Calls of active or inactive are those of the source. No cut-off for these calls is given here.

Experiment [1] deals with Staphylococcus aureus. Kind of experiment: Antimicrobial activity against methicillin-resistant Staphylococcus aureus N315DeltaIP by Etest method. Type of experiment: functional. In a few lines: (§1)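 Etest MICs on Mueller-Hinton agar, run per manufacturer. Fosfomycin plates carried 25 µg/ml glucose-6-phosphate. Daptomycin Etest was also done with 200 µM GdCl3 in agar. Daptomycin MICs were read at 24 h and again at 48 h to capture slowly growing resistant subpopulations.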

In experiment [2] the test system is Staphylococcus aureus. Briefly: Antimicrobial activity against Staphylococcus aureus 10*3d1 by Etest method. The class given is functional. The gist of the method: (§2)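 MICs read by Etest on Mueller-Hinton agar, following the manufacturer's method. Agents tested were daptomycin, vancomycin, teicoplanin, linezolid, oxacillin, imipenem, bacitracin, fosfomycin and colistin. For fosfomycin the agar carried 25 µg/ml D-glucose-6-phosphate. The daptomycin Etest was also run with 200 µM gadolinium(III) chloride in the agar. Daptomycin MICs were read at both 24 h and 48 h.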

Experiment [3] relates to Staphylococcus aureus. Briefly: Antimicrobial activity against Staphylococcus aureus 10*3d1-10 by Etest method. The class given is functional. The gist of the method: as §2
In experiment [4] the test system is Staphylococcus aureus. Briefly: Antimicrobial activity against methicillin-resistant Staphylococcus aureus N315DeltaIP heteroresistant subpopulations by Etest method. Type of experiment: functional. In a few lines:
as §1

For experiment [5], the system named is Staphylococcus aureus. Briefly: Antimicrobial activity against methicillin-resistant Staphylococcus aureus N315DeltaIP by Etest method in presence of 200 uM GdCl3.
Experiment [6] concerns Staphylococcus aureus. Kind of experiment: Antimicrobial activity against methicillin-resistant Staphylococcus aureus 10*3d1 by Etest method in presence of 200 uM GdCl3. Type of experiment: functional. The gist of the method:
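Etest on Mueller-Hinton agar containing gadolinium(III) chloride at 200 µM, used as a mechanosensitive channel (MscL) blocker; MICs read at 24 h and also at 48 h so a slowly growing resistant subpopulation is not missed. The strain is a two-step daptomycin-selected derivative of MRSA N315ΔIP, stocked at –80°C in 40% glycerol.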

Experiment [7] has as its system Staphylococcus aureus. Briefly: Antimicrobial activity against methicillin-resistant Staphylococcus aureus N315DeltaIP assessed as decreased membrane potential. Type of experiment: functional, organism-based. The gist of the method:
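Flow cytometry with DiOC2(3). Cells were grown to exponential phase (OD600 0.3) in MHB with 50 µg/ml calcium, then diluted 1:100 in kit buffer. GdCl3 was 200 µM final; CCCP-treated and heat-killed cells served as controls. TO-PRO-3 (500 nM) flagged damaged membranes. Dye at 30 µM, 4 min, room temperature. 10,000 cells per run, 488-nm excitation; red/green ratio of population mean fluorescence.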

Turning to COLISTIN, the MIC against Staphylococcus aureus [1] was 256 mg/L; in the experiment with Staphylococcus aureus [2], 192 mg/L; in the experiment on Staphylococcus aureus [3] it was 192 mg/L.
Regarding `CN[C@H](CC(C)C)C(=O)N[C@H]1C(=O)N[C@@H](CC(N)=O)C(=O)N[C@H]2C(=O)N[C@H]3C(=O)N[C@H](C(=O)N[C@H](C(=O)O)c4cc(O)cc(O)c4-c4cc3ccc4O)[C@H](O)c3ccc(c(Cl)c3)Oc3cc2cc(c3O[C@@H]2O[C@H](CO)[C@@H](O)[C@H](O)[C@H]2O[C@H]2C[C@](C)(N)[C@H](O)[C@H](C)O2)Oc2ccc(cc2Cl)[C@H]1O` [VANCOMYCIN], the MIC in the experiment with Staphylococcus aureus [1] was found to be 0.75 mg/L (≈ 0.518 µM); against Staphylococcus aureus [2], 3 mg/L (≈ 2.07 µM).
For the compound `Cc1onc(-c2ccccc2)c1C(=O)N[C@@H]1C(=O)N2[C@@H]1SC(C)(C)[C@@H]2C(=O)O` [OXACILLIN], the MIC in the experiment on Staphylococcus aureus [1] was 24 mg/L (≈ 59.8 µM); against Staphylococcus aureus [2] it was > 256 mg/L; against Staphylococcus aureus [3] it was > 256 mg/L; against Staphylococcus aureus [4], 192 mg/L (≈ 478 µM).
Consider `C[C@@H](O)[C@H]1C(=O)N2C(C(=O)O)=C(SCCNC=N)C[C@H]12` [IMIPENEM ANHYDROUS], for which the MIC against Staphylococcus aureus [1] was 2 mg/L (≈ 6.68 µM); in the experiment on Staphylococcus aureus [2], > 32 mg/L; with Staphylococcus aureus [3], > 32 mg/L; in the experiment with Staphylococcus aureus [4], 3 mg/L (≈ 10 µM).
Take `CCCCCCCCCC(=O)N[C@@H](Cc1c[nH]c2ccccc12)C(=O)N[C@H](CC(N)=O)C(=O)N[C@@H](CC(=O)O)C(=O)N[C@@H]1C(=O)NCC(=O)N[C@@H](CCCN)C(=O)N[C@@H](CC(=O)O)C(=O)N[C@H](C)C(=O)N[C@@H](CC(=O)O)C(=O)NCC(=O)N[C@H](CO)C(=O)N[C@@H]([C@H](C)CC(=O)O)C(=O)N[C@@H](CC(=O)c2ccccc2N)C(=O)O[C@@H]1C`: the MIC was determined as 0.5 mg/L (≈ 0.309 µM) against Staphylococcus aureus [1]; 0.5 mg/L with Staphylococcus aureus [5]; 3 mg/L (≈ 1.85 µM) against Staphylococcus aureus [2]; 3 mg/L in the experiment on Staphylococcus aureus [6]; 1 mg/L (≈ 0.617 µM) in the experiment on Staphylococcus aureus [3]. Also, the result with Staphylococcus aureus [7] was Active.
Turning to `C[C@@H]1O[C@@H]1P(=O)(O)O` [FOSFOMYCIN], the MIC was 12 mg/L (≈ 86.9 µM) in the experiment with Staphylococcus aureus [1], 0.5 mg/L (≈ 3.62 µM) against Staphylococcus aureus [2] and 2 mg/L (≈ 14.5 µM) with Staphylococcus aureus [3].

A word on the MIC: it is the least concentration at which growth counts as inhibited.
